In ChEMBL document CHEMBL3856209, “Novel pyrazolopyridine derivatives as potential angiogenesis inhibitors: Synthesis, biological evaluation and transcriptome-based mechanistic analysis” (Eur J Med Chem, 2016):
The source made the active and inactive calls.

Experiments:
[1] = target: Vascular endothelial growth factor receptor 2 (Homo sapiens) (UniProt P35968); assay: Inhibition of VEGF-165-induced VEGFR2 autophosphorylation at Tyr996 in serum-starved HUVEC at 2 uM preincubated for 2 hrs followed by VEGF-165 induction measured after 5 mins by Western blot analysis; format: cell-based
[2] = tested on: HUVEC; assay: Effect on HINT3 gene expression in serum-starved HUVEC after 24 hrs by microarray analysis relative to control; format: functional, Homo sapiens
In short: (§1)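 Confluent, serum-starved HUVEC (pooled from 3–5 donors, passage ≤4) treated with 2 μM compound or vehicle with 2.5% FBS for 6 h or 24 h. Total RNA hybridized to Illumina Human-HT12 arrays. Data were background-corrected, vst-transformed and rsn-normalized. Hits called by moderated paired t-test versus DMSO-treated cells, p < 0.05 and log2 fold change >|0.5|.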

[3] = tested on: HUVEC; assay: Effect on GANAB gene expression in serum-starved HUVEC after 6 hrs by microarray analysis relative to control; format: functional, Homo sapiens; in short: as §1
[4] = tested on: HUVEC; assay: Effect on SND1-IT1 gene expression in serum-starved HUVEC after 6 hrs by microarray analysis relative to control; format: functional, Homo sapiens
[5] = tested on: HUVEC; assay: Effect on TAOK1 gene expression in serum-starved HUVEC after 6 hrs by microarray analysis relative to control; format: functional, Homo sapiens
[6] = tested on: HUVEC; assay: Effect on CKS1B gene expression in serum-starved HUVEC after 24 hrs by microarray analysis relative to control; format: functional, Homo sapiens
In short: (§2)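 Serum-starved confluent HUVEC treated with 2 μM compound or DMSO in 2.5% FBS for 6 h or 24 h; RNA hybridized to Illumina Human-HT12 arrays. Data background-corrected, vst-transformed and rsn-normalized. Differential probes called by moderated paired t-test (limma) at p < 0.05 and log2 fold change >|0.5| vs DMSO.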

[7] = tested on: HUVEC; assay: Effect on FILIP1L gene expression in serum-starved HUVEC after 24 hrs by microarray analysis relative to control; format: functional, Homo sapiens; in short: as §1
[8] = tested on: HUVEC; assay: Effect on PNISR gene expression in serum-starved HUVEC after 24 hrs by microarray analysis relative to control; format: functional, Homo sapiens
In short: (§3)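 Serum-starved confluent HUVEC (pooled from 3–5 donors, passage ≤4) were treated with 2 μM compound or vehicle in 2.5% FBS for 6 h or 24 h, and total RNA was isolated. Hybridization was on Illumina Human-HT12. Data were processed with bgAdjust, vst and rsn normalization. Changes versus DMSO were called by moderated paired t-test at p < 0.05 and |log2 fold change| > 0.5.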

[9] = tested on: HUVEC; assay: Effect on ZAK gene expression in serum-starved HUVEC after 6 hrs by microarray analysis relative to control; format: functional, Homo sapiens
[10] = tested on: HUVEC; assay: Effect on ABCA1 gene expression in serum-starved HUVEC after 6 hrs by microarray analysis relative to control; format: functional, Homo sapiens
In short: (§4)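 Confluent serum-starved HUVEC (primary, pooled from 3–5 donors, passage ≤4) treated with 2 μM compound or DMSO vehicle in 2.5% FBS for 6 h or 24 h. Total RNA hybridized to Illumina Human-HT12 arrays, background-corrected, vst-transformed and rsn-normalized. Differential expression versus DMSO by moderated paired t-test (p < 0.05, |log2 fold change| > 0.5).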

[11] = tested on: HUVEC; assay: Effect on BHLHE40 gene expression in serum-starved HUVEC after 6 hrs by microarray analysis relative to control; format: functional, Homo sapiens; in short: as §2
[12] = tested on: HUVEC; assay: Effect on CD68 gene expression in serum-starved HUVEC after 6 hrs by microarray analysis relative to control; format: functional, Homo sapiens; in short: as §2
[13] = tested on: HUVEC; assay: Effect on CDK1 gene expression in serum-starved HUVEC after 6 hrs by microarray analysis relative to control; format: functional, Homo sapiens; in short: as §2
[14] = tested on: HUVEC; assay: Effect on CYP4X1 gene expression in serum-starved HUVEC after 6 hrs by microarray analysis relative to control; format: functional, Homo sapiens; in short: as §1
[15] = tested on: HUVEC; assay: Effect on EMCN gene expression in serum-starved HUVEC after 6 hrs by microarray analysis relative to control; format: functional, Homo sapiens; in short: as §4
[16] = tested on: HUVEC; assay: Effect on FDPS gene expression in serum-starved HUVEC after 6 hrs by microarray analysis relative to control; format: functional, Homo sapiens
In short: (§5)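 Serum-starved confluent HUVEC (primary, pooled from 3–5 donors, passage ≤4) treated with 2 μM test compound or DMSO vehicle (working dilutions ≤0.1% v/v) in presence of 2.5% FBS for 6 h or 24 h; total RNA hybridized to Illumina Human-HT12 arrays; background correction, vst, rsn normalization; moderated paired t-test versus DMSO, thresholds p < 0.05 and log2 fold change >|0.5|.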

[17] = tested on: HUVEC; assay: Effect on HMGB2 gene expression in serum-starved HUVEC after 6 hrs by microarray analysis relative to control; format: functional, Homo sapiens
[18] = tested on: HUVEC; assay: Effect on LSS gene expression in serum-starved HUVEC after 6 hrs by microarray analysis relative to control; format: functional, Homo sapiens
[19] = tested on: HUVEC; assay: Effect on OIP5 gene expression in serum-starved HUVEC after 6 hrs by microarray analysis relative to control; format: functional, Homo sapiens
[20] = tested on: HUVEC; assay: Effect on TK1 gene expression in serum-starved HUVEC after 6 hrs by microarray analysis relative to control; format: functional, Homo sapiens
[21] = tested on: HUVEC; assay: Effect on TMEM154 gene expression in serum-starved HUVEC after 6 hrs by microarray analysis relative to control; format: functional, Homo sapiens
[22] = tested on: HUVEC; assay: Effect on TRIP13 gene expression in serum-starved HUVEC after 6 hrs by microarray analysis relative to control; format: functional, Homo sapiens
[23] = tested on: HUVEC; assay: Effect on UBE2J1 gene expression in serum-starved HUVEC after 6 hrs by microarray analysis relative to control; format: functional, Homo sapiens
[24] = tested on: HUVEC; assay: Effect on ANGPT2 gene expression in serum-starved HUVEC after 24 hrs by microarray analysis relative to control; format: functional, Homo sapiens; in short: as §5
[25] = tested on: HUVEC; assay: Effect on CCL8 gene expression in serum-starved HUVEC after 24 hrs by microarray analysis relative to control; format: functional, Homo sapiens; in short: as §4
[26] = tested on: HUVEC; assay: Effect on CTSH gene expression in serum-starved HUVEC after 24 hrs by microarray analysis relative to control; format: functional, Homo sapiens; in short: as §1
[27] = tested on: HUVEC; assay: Effect on CXCR4 gene expression in serum-starved HUVEC after 24 hrs by microarray analysis relative to control; format: functional, Homo sapiens; in short: as §4
[28] = tested on: HUVEC; assay: Effect on HJURP gene expression in serum-starved HUVEC after 24 hrs by microarray analysis relative to control; format: functional, Homo sapiens; in short: as §1
[29] = tested on: HUVEC; assay: Effect on HLA-DMA gene expression in serum-starved HUVEC after 24 hrs by microarray analysis relative to control; format: functional, Homo sapiens
[30] = tested on: HUVEC; assay: Effect on ITGA10 gene expression in serum-starved HUVEC after 24 hrs by microarray analysis relative to control; format: functional, Homo sapiens; in short: as §1
[31] = tested on: HUVEC; assay: Effect on KIF4A gene expression in serum-starved HUVEC after 24 hrs by microarray analysis relative to control; format: functional, Homo sapiens; in short: as §3
[32] = tested on: HUVEC; assay: Effect on KITLG gene expression in serum-starved HUVEC after 24 hrs by microarray analysis relative to control; format: functional, Homo sapiens; in short: as §3
[33] = tested on: HUVEC; assay: Effect on LPIN1 gene expression in serum-starved HUVEC after 24 hrs by microarray analysis relative to control; format: functional, Homo sapiens
[34] = tested on: HUVEC; assay: Effect on MYLIP gene expression in serum-starved HUVEC after 24 hrs by microarray analysis relative to control; format: functional, Homo sapiens; in short: as §3
[35] = tested on: HUVEC; assay: Effect on SMC4 gene expression in serum-starved HUVEC after 24 hrs by microarray analysis relative to control; format: functional, Homo sapiens
[36] = tested on: HUVEC; assay: Effect on TM4SF18 gene expression in serum-starved HUVEC after 24 hrs by microarray analysis relative to control; format: functional, Homo sapiens
[37] = tested on: HUVEC; assay: Effect on TUBB2B gene expression in serum-starved HUVEC after 24 hrs by microarray analysis relative to control; format: functional, Homo sapiens

Vascular endothelial growth factor receptor 2 (Homo sapiens), sequence (P35968 whole entry): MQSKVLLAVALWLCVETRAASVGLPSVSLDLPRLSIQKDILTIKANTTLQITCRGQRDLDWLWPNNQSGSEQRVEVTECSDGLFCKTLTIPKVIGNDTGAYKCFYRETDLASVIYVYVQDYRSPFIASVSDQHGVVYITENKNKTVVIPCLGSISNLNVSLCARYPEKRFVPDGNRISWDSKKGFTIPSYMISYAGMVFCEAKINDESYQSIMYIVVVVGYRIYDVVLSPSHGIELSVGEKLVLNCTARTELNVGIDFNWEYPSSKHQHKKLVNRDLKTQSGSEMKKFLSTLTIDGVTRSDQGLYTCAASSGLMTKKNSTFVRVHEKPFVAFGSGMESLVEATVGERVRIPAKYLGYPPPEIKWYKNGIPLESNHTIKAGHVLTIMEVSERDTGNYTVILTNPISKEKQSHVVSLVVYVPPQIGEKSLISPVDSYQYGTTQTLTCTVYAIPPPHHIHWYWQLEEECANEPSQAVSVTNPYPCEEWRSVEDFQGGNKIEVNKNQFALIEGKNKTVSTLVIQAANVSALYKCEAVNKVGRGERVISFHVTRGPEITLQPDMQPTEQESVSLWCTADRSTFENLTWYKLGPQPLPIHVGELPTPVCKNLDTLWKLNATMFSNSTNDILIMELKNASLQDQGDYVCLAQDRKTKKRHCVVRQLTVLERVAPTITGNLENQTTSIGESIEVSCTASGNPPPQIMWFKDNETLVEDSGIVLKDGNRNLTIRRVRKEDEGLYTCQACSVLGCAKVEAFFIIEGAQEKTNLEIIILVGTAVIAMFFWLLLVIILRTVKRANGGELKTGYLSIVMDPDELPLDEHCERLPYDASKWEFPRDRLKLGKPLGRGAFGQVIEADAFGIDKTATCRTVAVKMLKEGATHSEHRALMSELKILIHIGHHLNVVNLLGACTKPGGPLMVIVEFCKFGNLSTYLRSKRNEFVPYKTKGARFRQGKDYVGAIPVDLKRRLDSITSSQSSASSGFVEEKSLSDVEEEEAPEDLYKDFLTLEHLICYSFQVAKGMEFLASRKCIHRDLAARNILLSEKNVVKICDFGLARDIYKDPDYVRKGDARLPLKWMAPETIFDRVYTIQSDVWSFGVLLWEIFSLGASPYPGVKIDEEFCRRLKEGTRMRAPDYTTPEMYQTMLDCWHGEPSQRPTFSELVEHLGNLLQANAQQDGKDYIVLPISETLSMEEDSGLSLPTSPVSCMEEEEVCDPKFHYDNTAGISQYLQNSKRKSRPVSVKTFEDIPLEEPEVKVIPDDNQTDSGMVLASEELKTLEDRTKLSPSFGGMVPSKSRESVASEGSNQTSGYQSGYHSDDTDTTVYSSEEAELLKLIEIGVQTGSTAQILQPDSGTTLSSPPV

COc1ccc(Cn2nc(-c3ccccc3)c3cc(Nc4ccc(N5CCN(C)CC5)cc4)nc(N4CCNCC4)c32)cc1
inhibition [1]: Active
log2FC [2]: 0.6699
log2FC [3]: -0.1113
log2FC [4]: -0.0103
log2FC [5]: -0.1058

COc1ccc(Cn2nc(-c3ccccc3)c3cc(Cl)nc(N4CCNCC4)c32)cc1
log2FC [6]: -0.5699
log2FC [7]: 0.0497
log2FC [8]: 0.0521
log2FC [9]: 0.5589

COc1ccc(Cn2nc(-c3ccccc3)c3cc(Nc4ccc(N5CCN(C)CC5)cc4)nc(N4CCN(C)CC4)c32)cc1
fold change (FC) [10]: 0.0783
fold change (FC) [11]: 0.7182
fold change (FC) [12]: 0.5187
log2FC [13]: -0.1173
fold change (FC) [14]: 0.4504
fold change (FC) [15]: 0.2035
fold change (FC) [16]: -0.059
fold change (FC) [17]: -0.0362
fold change (FC) [18]: 0.4912
fold change (FC) [19]: -0.4214
log2FC [20]: -0.2736
fold change (FC) [21]: 0.2897
log2FC [22]: -0.1432
log2FC [23]: 0.4634
fold change (FC) [24]: 0.5736
fold change (FC) [25]: -0.7427
log2FC [26]: -0.6409
fold change (FC) [27]: 0.6553
log2FC [28]: -0.6338
fold change (FC) [29]: -0.8514
log2FC [30]: 0.5991
log2FC [31]: -0.5756
log2FC [32]: 0.5605
log2FC [33]: 0.8618
log2FC [34]: -0.2675
log2FC [35]: -0.5117
log2FC [36]: 0.5978
log2FC [37]: 0.8576
